Legend:
[1] = Drug metabolism in human liver microsomes at 1 uM after 15 mins; type: ADME, Microsome; conditions: read-out: Drug metabolism
Procedure, shortened: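 Human liver microsome incubation at 37 °C for 15 min with compound at 1 µM; turnover expressed as percent of compound metabolized.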

[2] = Cytotoxicity against human MT4 cells; type: cell-based
[3] = tested on: Human immunodeficiency virus 1; assay: Antiviral activity against wild type Human immunodeficiency virus 1 3B infected in human MT4 cells assessed as inhibition of viral replication; type: functional, organism-based
Procedure, shortened: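 EC50 values are averages of at least two independent experiments (typically three to four), each run in quadruplicate. For the serum-shifted line, the same antiviral assay includes 50% human serum, used as a functional measure of plasma protein binding.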

[4] = tested on: Human immunodeficiency virus 1; assay: Antiviral activity against wild type Human immunodeficiency virus 1 3B infected in human MT4 cells assessed as inhibition of viral replication in presence of 50% human serum
[5] = Plasma clearance in rat at 2 mg/kg, iv; type: ADME, organism-based; set-up: dose 2 mg/kg, route intravenous
Procedure, shortened: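 Single intravenous dose of 2 mg/kg in rats. The formulation is typically 1 mg/mL in PEG400/ethanol/saline (70/20/10). Clearance values are averages from two or three animals. High is >3 L/h/kg (>70% liver blood flow) and low is <1.3 L/h/kg (<30%).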

[6] = tested on: Human immunodeficiency virus 1; assay: Selectivity ratio of EC50 for Human immunodeficiency virus 1 3B clinical isolate harboring L10I/K20R/M36I/G48V/ I62V/A71V/V82A/I93L protease mutant to EC50 for wild type Human immunodeficiency virus 1 3B; type: functional
[7] = tested on: Human immunodeficiency virus 1; assay: Selectivity ratio of EC50 for Human immunodeficiency virus 1 3B clinical isolate harboring L10I/I13V/M46I/I50V/L63P/L76V protease mutant to EC50 for wild type Human immunodeficiency virus 1 3B; type: functional
[8] = tested on: Human immunodeficiency virus 1; assay: Selectivity ratio of EC50 for Human immunodeficiency virus 1 3B clinical isolate harboring L10I/M46I/I64V/I84V/L90M/I93L protease mutant to EC50 for wild type Human immunodeficiency virus 1 3B; type: functional
[9] = tested on: Human immunodeficiency virus 1; assay: Antiviral activity against Human immunodeficiency virus 1 3B clinical isolate harboring L10I/K20R/M36I/G48V/ I62V/A71V/V82A/I93L protease mutant infected in human MT4 cells assessed as inhibition of viral replication; type: functional, organism-based
Procedure, shortened: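 Each assay run in quadruplicate. Values are averages of at least two independent experiments, typically three to four. Cytotoxicity (CC50) was measured in parallel in MT4 cells.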

[10] = tested on: Human immunodeficiency virus 1; assay: Antiviral activity against Human immunodeficiency virus 1 3B clinical isolate harboring L10I/I13V/M46I/I50V/L63P/L76V protease mutant infected in human MT4 cells assessed as inhibition of viral replication; type: functional, organism-based
Procedure, shortened: (§1)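 Inhibition of replication in MT4 cells infected with protease-mutant HIV-1 clinical isolates, reported as EC50. Each assay run in quadruplicate. Values are averages of at least two independent experiments, typically three to four. Cytotoxicity (CC50) was measured in parallel in MT4 cells.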

[11] = tested on: Human immunodeficiency virus 1; assay: Antiviral activity against Human immunodeficiency virus 1 3B clinical isolate harboring L10I/M46I/I64V/I84V/L90M/I93L protease mutant infected in human MT4 cells assessed as inhibition of viral replication; type: functional, organism-based; procedure, shortened: as §1

COC(=O)N[C@H](C(=O)N[C@@H](Cc1ccc(-c2ccc(OC)nc2)cc1)[C@@H](O)C[C@@H](Cc1ccccc1F)C(=O)N[C@H]1c2cc(Cl)cc(F)c2OC[C@H]1O)C(C)(C)C
metabolised at 0.25 h, 1 µM [1]: 23%
CC50 [2]: > 10000 nM
EC50 [3]: 4.1 nM
EC50 [4]: 16 nM

COC(=O)N[C@H](C(=O)N[C@@H](Cc1ccc(-c2ccc(OC)nc2)cc1)[C@@H](O)C[C@@H](Cc1cccc(OC(F)(F)F)c1)C(=O)N[C@H]1[C@H](C)CCC[C@H]1O)C(C)(C)C
metabolised at 0.25 h, 1 µM [1]: 94%
clearance [5]: 90 mL/min/kg
CC50 [2]: > 10000 nM
EC50 [3]: 0.9 nM
EC50 [4]: 3.2 nM

COC(=O)N[C@H](C(=O)N[C@@H](Cc1ccc(-c2ccc(OC)nc2)cc1)[C@@H](O)C[C@@H](Cc1ccccc1F)C(=O)N[C@H]1c2cc(Cl)ccc2OC[C@H]1O)C(C)(C)C
metabolised at 0.25 h, 1 µM [1]: 23%
clearance [5]: 7.83 mL/min/kg
CC50 [2]: > 10000 nM
EC50 [3]: 2.7 nM
EC50 [4]: 14 nM

COC(=O)N[C@H](C(=O)N[C@@H](Cc1ccc(-c2ccc(OC)nc2)cc1)[C@@H](O)C[C@@H](Cc1ccccc1F)C(=O)N[C@H]1c2cccc(Cl)c2OC[C@H]1O)C(C)(C)C
metabolised at 0.25 h, 1 µM [1]: 47%
clearance [5]: 65 mL/min/kg
CC50 [2]: > 10000 nM
EC50 [3]: 2.4 nM
EC50 [4]: 5.3 nM

COC(=O)N[C@H](C(=O)N[C@@H](Cc1ccc(-c2ccc(N(C)C)nc2)cc1)[C@@H](O)C[C@@H](Cc1ccccc1F)C(=O)N[C@H]1[C@H](C)CCC[C@H]1O)C(C)(C)C
metabolised at 0.25 h, 1 µM [1]: 99%
clearance [5]: 93.3 mL/min/kg
CC50 [2]: > 10000 nM
EC50 [3]: 1.1 nM
EC50 [4]: 4.9 nM

COC(=O)N[C@H](C(=O)N[C@@H](Cc1ccc(-c2ccc(OC)nc2)cc1)[C@@H](O)C[C@@H](Cc1ccccc1F)C(=O)N[C@H]1[C@H](C)CC[C@H]1O)C(C)(C)C
metabolised at 0.25 h, 1 µM [1]: 99%
clearance [5]: 78.3 mL/min/kg
CC50 [2]: > 10000 nM
EC50 [3]: 1.1 nM
EC50 [4]: 3.3 nM

COC(=O)N[C@H](C(=O)N[C@@H](Cc1ccc(-c2ccc(OC)nc2)cc1)[C@@H](O)C[C@@H](Cc1ccccc1Cl)C(=O)N[C@H]1c2cc(Cl)ccc2OC[C@H]1O)C(C)(C)C
metabolised at 0.25 h, 1 µM [1]: 5%
clearance [5]: 23.3 mL/min/kg
CC50 [2]: > 10000 nM
EC50 [3]: 3.9 nM
EC50 [4]: 13 nM

COC(=O)N[C@H](C(=O)N[C@@H](Cc1ccc(-c2ccc(OC)nc2)cc1)[C@@H](O)C[C@@H](Cc1ccccc1F)C(=O)N[C@H]1c2cc(F)ccc2OC[C@H]1O)C(C)(C)C
metabolised at 0.25 h, 1 µM [1]: 48%
clearance [5]: 35 mL/min/kg
CC50 [2]: > 10000 nM
EC50 [3]: 1.2 nM
EC50 [4]: 5.8 nM

COC(=O)N[C@H](C(=O)N[C@@H](Cc1ccc(-c2ccc(OC)nc2)cc1)[C@@H](O)C[C@@H](Cc1ccccc1F)C(=O)N[C@H]1c2cc(F)cc(Cl)c2OC[C@H]1O)C(C)(C)C
metabolised at 0.25 h, 1 µM [1]: 8%
clearance [5]: 31.7 mL/min/kg
CC50 [2]: > 10000 nM
EC50 [3]: 2.6 nM
EC50 [4]: 8.4 nM

COC(=O)N[C@H](C(=O)N[C@@H](Cc1ccc(-c2ccc(OC)nc2)cc1)[C@@H](O)C[C@@H](Cc1cccc(OC(F)(F)F)c1)C(=O)N[C@H]1c2cc(Cl)ccc2OC[C@H]1O)C(C)(C)C
metabolised at 0.25 h, 1 µM [1]: 0%
CC50 [2]: > 10000 nM
EC50 [3]: 4.2 nM
EC50 [4]: 24 nM

COC(=O)N[C@H](C(=O)N[C@@H](Cc1ccc(-c2ccc(OC)nc2)cc1)[C@@H](O)C[C@@H](Cc1ccccc1F)C(=O)N[C@H]1c2cc(F)cc(C)c2OC[C@H]1O)C(C)(C)C
metabolised at 0.25 h, 1 µM [1]: 17%
clearance [5]: 26.7 mL/min/kg
Ratio EC50 [6]: <1
Ratio EC50 [7]: 2
Ratio EC50 [8]: 3
EC50 [9]: 1.5 nM
EC50 [10]: 3.3 nM
EC50 [11]: 5.4 nM
CC50 [2]: > 10000 nM
EC50 [3]: 1.8 nM
EC50 [4]: 6.8 nM
